Test results: paper PMC4829350 (Biochimica et biophysica acta, 2014)
Read-outs that look alike come from different tables or passages of the source. Values belong to the compound of their own block, whether it stands above or below them. Residues, ends and D or L forms follow the SMILES beside them. *: point of attachment. Cbz = O=C(OCc1ccccc1)*

What was measured:
[1] = tested on: ProtNMR (naked mole-rat partially purified proteasome); assay type: biochemical, Heterocephalus glaber
[2] = target: T1, T-L active center of the proteasome (mouse) (Mus musculus, UniProt P70195); test: Peptidolytic assay, T-L activity, mouse liver subcellular fractions; assay type: biochemical
T1 sequence (P70195 44-277): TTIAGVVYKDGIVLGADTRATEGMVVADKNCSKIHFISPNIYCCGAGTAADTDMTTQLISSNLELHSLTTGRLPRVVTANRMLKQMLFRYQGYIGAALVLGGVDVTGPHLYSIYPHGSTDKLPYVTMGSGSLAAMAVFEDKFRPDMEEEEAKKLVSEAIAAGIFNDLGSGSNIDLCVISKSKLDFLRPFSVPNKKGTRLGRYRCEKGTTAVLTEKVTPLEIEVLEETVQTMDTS
In short: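 Female mice aged 4–6 months; liver split into cytosolic, microsomal and nuclear fractions. T-L activity was read with a fluorogenic AMC peptide, against an AMC standard curve, as pmol AMC/min/μg protein. Inhibitor classes were titrated: boronate 5nM–10μM, lactone 0.2μM–8μM, aldehyde and vinyl sulfone 10μM–250μM. IC50 was taken as 50% activity loss, from exponential-decay or sigmoidal fits.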

[3] = target: T2, ChT-L active center of the proteasome (mouse) (Mus musculus, UniProt O55234); test: Peptidolytic assay, ChT-L activity, mouse liver subcellular fractions; assay type: biochemical
T2 sequence (O55234 60-264): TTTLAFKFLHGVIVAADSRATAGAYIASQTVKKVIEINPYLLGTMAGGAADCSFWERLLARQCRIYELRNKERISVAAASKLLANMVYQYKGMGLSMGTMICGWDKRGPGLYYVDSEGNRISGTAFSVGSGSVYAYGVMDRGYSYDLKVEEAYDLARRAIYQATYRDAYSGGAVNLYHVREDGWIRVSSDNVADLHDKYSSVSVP

[4] = target: T3, ProtMS (mouse partially purified proteasome) (Mus musculus, UniProt O55234); assay type: biochemical
T3 sequence (O55234 60-264): T2 sequence (O55234 60-264)

[5] = target: T-L active center of the proteasome (NMR) (Heterocephalus glaber, UniProt A0A0P6JE03); test: Peptidolytic assay, T-L activity, naked mole-rat liver subcellular fractions; assay type: biochemical; settings: read-out: T-L IC50 NMR, cytosolic fraction, ± S.E.
[6] = target: ChT-L active center of the proteasome (NMR) (Heterocephalus glaber, UniProt G5ASK0); test: Peptidolytic assay, ChT-L activity, naked mole-rat liver subcellular fractions; assay type: biochemical
[7] = tested on: human 26S proteasome [h26S] in SNNMR; assay type: biochemical; settings: h26S in SNNMR challenged with MG132
In short: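 Naked mole-rat liver cytosolic lysate or its high-speed supernatant was incubated at 30°C for 1hr with 1mM ATP plus anti-chaperone antibodies (HSP72, HSP40, HSP25, HSP90; 10pg–400pg) or HSP72 inhibitors (25nM–1000nM or 10μM–1000μM). Purified human 26S proteasome was then added, and ChT-L activity was read with Suc-LLVY-AMC ± 20μM MG132.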

[8] = tested on: naked mole-rat proteasome (ChT-L activity) with HSPs of NMR cytosol/supernatant; assay type: biochemical, Heterocephalus glaber; settings: for effect on inhibition resistance / sensitivity to inhibition: NMR cytosolic fraction or SNNMR + Prot, 20 μM MG132
In short: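 HSP antibodies (anti-HSP72, -HSP40, -HSP25 or -HSP90; 10pg to 400pg, serially diluted in PBS/50% glycerol) or small-molecule HSP72 inhibitors (25nM to 1000nM; 10μM to 1000μM) added to NMR cytosolic lysate or 100,000xg supernatant. Incubated 1hr at 30°C with 1mM ATP. Human 26S or partially purified NMR proteasome then added. ChT-L activity read with Suc-LLVY-AMC ± 20μM MG132, as pmol AMC/min/μg protein.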

[9] = target: human 26S proteasome [h26S] (Homo sapiens, UniProt P20618+P28074); test: ChT-L activity of purified human 26S proteasome with supernatants or fractions; assay type: biochemical; settings: 10 nM BZ
[10] = sample ProtNMR + FT, 20 μM MG132
[11] = sample ProtNMR + FT, 50 μM MG132
[12] = sample ProtNMR + R, 20 μM MG132
[13] = sample ProtNMR + R, 50 μM MG132
[14] = sample ProtNMR + SN, 20 μM MG132
[15] = sample ProtNMR + SN, 50 μM MG132
[16] = ChT-L IC50 Ms, cytosolic fraction, ± S.E.
[17] = sample ProtMS + FT, 20 μM MG132
[18] = sample ProtMS + FT, 50 μM MG132
[19] = sample ProtMS + SN, 20 μM MG132
[20] = sample ProtMS + SN, 50 μM MG132

Compound: CC(C)C[C@@H](C=O)NC(=O)[C@H](CC(C)C)NC(=O)[C@H](CC(C)C)NC(=O)OCc1ccccc1 [MG132, N-(benzyl-oxycarbonyl) leucinyl-leucinyl-leucinal] (Cbz-Leu-Leu-Leu-aldehyde)
- ChT-L activity, Mean ± SE ([1]; sample ProtNMR + FT (flow-through), 10 μM MG132): 40 ± 18 pmol AMC/min/μg protein
- % Inhibition ([1]; sample ProtNMR + FT, 10 μM MG132): 83.1%
- % Inhibition [1, 10]: 88.6%
- ChT-L activity, Mean ± SE [1, 10]: 27 ± 18 pmol AMC/min/μg protein
- % Inhibition [1, 11]: 93.2%
- ChT-L activity, Mean ± SE [1, 11]: 16 ± 13 pmol AMC/min/μg protein
- ChT-L activity, Mean ± SE ([1]; sample ProtNMR + R (retentate), 10 μM MG132): 542 ± 181 ^# pmol AMC/min/μg protein
- % Inhibition ([1]; sample ProtNMR + R, 10 μM MG132): 31.0%
- % Inhibition [1, 12]: 39.0%
- ChT-L activity, Mean ± SE [1, 12]: 479 ± 146 ^# pmol AMC/min/μg protein
- % Inhibition [1, 13]: 51.8%
- ChT-L activity, Mean ± SE [1, 13]: 378 ± 104 ^# pmol AMC/min/μg protein
- ChT-L activity, Mean ± SE ([1]; sample ProtNMR + SN (NMR supernatant), 10 μM MG132): 488 ± 58 ^# pmol AMC/min/μg protein
- % Inhibition ([1]; sample ProtNMR + SN, 10 μM MG132): 51.7%
- % Inhibition [1, 14]: 50.6%
- ChT-L activity, Mean ± SE [1, 14]: 499 ± 71 ^# pmol AMC/min/μg protein
- % Inhibition [1, 15]: 67.7%
- ChT-L activity, Mean ± SE [1, 15]: 327 ± 104 ^# pmol AMC/min/μg protein
- % Inhibition ([1]; sample ProtNMR, 10 μM MG132): 86.0%
- ChT-L activity, Mean ± SE ([1]; sample ProtNMR, 10 μM MG132): 72 ± 13 pmol AMC/min/μg protein
- % Inhibition ([1]; sample ProtNMR, 20 μM MG132): 91.6%
- ChT-L activity, Mean ± SE ([1]; sample ProtNMR, 20 μM MG132): 43 ± 0.3 pmol AMC/min/μg protein
- % Inhibition ([1]; sample ProtNMR, 50 μM MG132): 95.5%
- ChT-L activity, Mean ± SE ([1]; sample ProtNMR, 50 μM MG132): 23 ± 1.0 pmol AMC/min/μg protein
- IC50 ([2]; T-L IC50 Ms, cytosolic fraction, ± S.E.): 14.6 ± 4.4 µM
- IC50 ([2]; T-L IC50 Ms, microsomal fraction): 6.63 µM
- IC50 ([2]; T-L IC50 Ms, nuclear fraction, ± S.E.): 12.8 ± 4.7 µM
- IC50 [3, 16]: 8.22 ± 2.75 µM
- IC50 ([3]; ChT-L IC50 Ms, microsomal fraction): 0.99 µM
- IC50 ([3]; ChT-L IC50 Ms, nuclear fraction, ± S.E.): 4.6 ± 1.62 µM
- ChT-L activity, Mean ± SE ([4]; sample ProtMS + FT (flow-through), 10 μM MG132): 17 ± 0.3 pmol AMC/min/μg protein
- inhibition at 10 µM ([4]; sample ProtMS + FT, 10 μM MG132): 85.5%
- ChT-L activity, Mean ± SE [4, 17]: 15 ± 3.0 pmol AMC/min/μg protein
- inhibition at 20 µM [4, 17]: 87.2%
- ChT-L activity, Mean ± SE [4, 18]: 3.0 ± 1.9 pmol AMC/min/μg protein
- inhibition at 50 µM [4, 18]: 97.4%
- ChT-L activity, Mean ± SE ([4]; sample ProtMS + R (retentate), 10 μM MG132): 178 ± 72 ^# pmol AMC/min/μg protein
- inhibition at 10 µM ([4]; sample ProtMS + R, 10 μM MG132): 36.9%
- ChT-L activity, Mean ± SE ([4]; sample ProtMS + R, 20 μM MG132): 172 ± 70 ^# pmol AMC/min/μg protein
- inhibition at 20 µM ([4]; sample ProtMS + R, 20 μM MG132): 39%
- ChT-L activity, Mean ± SE ([4]; sample ProtMS + R, 50 μM MG132): 89 ± 12 ^# pmol AMC/min/μg protein
- inhibition at 50 µM ([4]; sample ProtMS + R, 50 μM MG132): 68.4%
- ChT-L activity, Mean ± SE ([4]; sample ProtMS + SN (NMR supernatant), 10 μM MG132): 126 ± 22 ^# pmol AMC/min/μg protein
- inhibition at 10 µM ([4]; sample ProtMS + SN, 10 μM MG132): 52.1%
- ChT-L activity, Mean ± SE [4, 19]: 116 ± 20 ^# pmol AMC/min/μg protein
- inhibition at 20 µM [4, 19]: 55.9%
- ChT-L activity, Mean ± SE [4, 20]: 84 ± 34 ^# pmol AMC/min/μg protein
- inhibition at 50 µM [4, 20]: 68.1%
- ChT-L activity, Mean ± SE ([4]; sample ProtMS, 10 μM MG132): 25 ± 0.1 pmol AMC/min/μg protein
- inhibition at 10 µM ([4]; sample ProtMS, 10 μM MG132): 87.6%
- ChT-L activity, Mean ± SE ([4]; sample ProtMS, 20 μM MG132): 17 ± 0.2 pmol AMC/min/μg protein
- inhibition at 20 µM ([4]; sample ProtMS, 20 μM MG132): 91.5%
- ChT-L activity, Mean ± SE ([4]; sample ProtMS, 50 μM MG132): 11 ± 0.1 pmol AMC/min/μg protein
- inhibition at 50 µM ([4]; sample ProtMS, 50 μM MG132): 94.5%

- IC50 [3, 16]: 0.156 ± 0.005 µM
Compound: CC(=O)N[C@@H](CSC(=O)[C@]1([C@@H](O)C(C)C)NC(=O)[C@H](C)[C@@H]1O)C(=O)O [LC, lactacystin]

- IC50 [5]: 80.6 ± 2.5 µM
- ChT-L IC50 in naked mole-rat relative to mouse cytosolic extracts ([6]; cytosolic extracts): 22 fold
- IC50 ([6]; read-out: ChT-L IC50 NMR, cytosolic fraction, liver, ± S.E.): 125 ± 5.6 µM
- IC50 ([2]; read-out: T-L IC50 Ms, cytosolic fraction, ± S.E.): 16.2 ± 1.9 µM
- IC50 ([3]; read-out: ChT-L IC50 Ms, cytosolic fraction, ± S.E.): 5.56 ± 1.57 µM
Compound: CC(C)CC(C=CS(C)(=O)=O)NC(=O)[C@H](CC(C)C)NC(=O)[C@H](CC(C)C)NC(=O)CCCCCNC(=O)CCCCCNC(=O)CCCCCNC(=O)CC12CC3CC(CC(C3)C1)C2 (stereo partly drawn) [Adh (VS), adamantane-acetyl-(6-aminohexanoyl)3-(leucinyl)3-vinyl-(methyl)-sulfone]

Compound: N#Cc1ccc(COC[C@H]2O[C@@H](n3c(NCc4ccc(Cl)c(Cl)c4)nc4c(N)ncnc43)[C@H](O)[C@@H]2O)cc1 [VER155008]
- effect on inhibition resistance [7]: did not disrupt the inhibition resistance
- effect on inhibition resistance / sensitivity to inhibition [8]: did not disrupt the inhibition resistance
- effect on proteasome activity associated with SNNMR ([8]; titration 25nM to 1000nM): had no effect

Compound: NS(=O)(=O)C#Cc1ccccc1 [pifithrin-μ]
- effect on inhibition resistance / sensitivity to inhibition [8]: attenuated resistance to inhibition

- ablation of ChT-L activity of h26S ([9]; h26S without fr.23): 75%
- reduction of ChT-L activity of h26S ([9]; in the presence of fr. 23): 30%
Compound: CC(C)C[C@H](NC(=O)[C@H](Cc1ccccc1)NC(=O)c1cnccn1)B(O)O [BZ, bortezomib]
